{"data": "Assay results collected from several papers", "note": "Protocols differ between the studies behind these lines."}
{"SMILES": "Cc1nc(NC(=O)N2CCC[C@H]2C(N)=O)sc1-c1ccnc(C(C)(C)C(F)(F)F)c1", "system": "human, plasma", "setting": "oral, 350 mg, patients", "Tmax": "1.77 h"}
{"SMILES": "COc1ccc([C@@H]2CN(C(=O)[C@@H](O)CO)C[C@@]2(C)[C@@H](C)O)cc1OC1CN(c2ccc(C)cn2)C1", "system": "human, plasma", "setting": "oral, 20 mg, single dose, healthy volunteers", "Tmax": "1.5 h"}
{"SMILES": "O=C(Nc1c(Cl)cncc1Cl)c1ccc(OC(F)F)c(OCC2CC2)c1", "system": "human, plasma", "setting": "oral, 0.375 mg, single dose", "Tmax": "0.5 h"}
{"SMILES": "C[C@@H](Nc1cc(F)cc(F)c1)c1cc(C(=O)N(C)C)cc2c(=O)cc(N3CCOCC3)oc12", "system": "human, plasma", "setting": "oral, 30 mg, single dose, patients", "Tmax": "2 h"}
{"SMILES": "CC(C)n1cc(C#N)c2cc(-n3cc(C(=O)O)cn3)ccc21", "system": "human, plasma", "setting": "oral, 25 mg, single dose, fasted, healthy volunteers", "Tmax": "2.3 h"}
{"SMILES": "CC(C)(Sc1ccncc1-c1ccc(C#N)c2ccccc12)C(=O)O", "system": "male human, plasma", "setting": "oral, 5 mg, single dose, fed, healthy volunteers", "Tmax": "1.25 h"}
{"SMILES": "C[C@@]1(c2cc(NC(=O)c3ccc(C#N)cn3)ccc2F)C=CSC(N)=N1", "system": "human, plasma", "setting": "oral, 1 mg, single dose", "Tmax": "0.89 h"}
{"SMILES": "CCc1nc2c(C)cc(N3CCN(CC(=O)N4CC(O)C4)CC3)cn2c1N(C)c1nc(-c2ccc(F)cc2)c(C#N)s1", "system": "human, plasma", "setting": "oral, 20 mg, fed, healthy volunteers", "Tmax": "1 h"}
{"SMILES": "CO[C@@H]1[C@H](OC(=O)N2CC(CCN3CCOCC3)C2)CC[C@]2(CO2)[C@H]1[C@@]1(C)O[C@@H]1CC=C(C)C", "system": "human, plasma", "setting": "subcutaneous, 2.4 mg, single dose, healthy volunteers", "Tmax": "0.25 h"}
{"SMILES": "CC(C)(O)c1ccccc1-c1ccc2[nH]c(/C=C/c3ccc(C(F)(F)F)cc3)nc2c1", "system": "male human, plasma", "setting": "oral, 50 mg, single dose, fasted", "Tmax": "2.9 h"}
{"SMILES": "c1cnc2ccc(Nc3nc(NC4CC4)c4nc[nH]c4n3)cc2c1", "system": "human, plasma", "setting": "oral, 50 mg/m², patients", "Tmax": "5 h"}
{"SMILES": "CS(=O)(=O)CCC#N", "system": "human, plasma", "setting": "oral, 300 mg, multiple doses, once daily", "Tmax": "1 h"}
{"SMILES": "C#C[C@]1(COP(=O)(O)OP(=O)(O)OP(=O)(O)O)O[C@@H](n2cnc3c(N)nc(F)nc32)C[C@@H]1O", "system": "human, plasma", "setting": "oral, 200 mg, single dose", "Tmax": "6 h"}
{"SMILES": "C=CC(=O)N(C)CCOc1c(N)ncnc1-c1cc(F)cc(NC(=O)c2ccc(C3CC3)cc2F)c1C", "system": "human, blood", "setting": "oral, 200 mg, single dose, healthy volunteers", "Tmax": "1.25 h"}
{"SMILES": "Cn1cc(-c2ccc(S(=O)(=O)[C@@H]3C[C@@H](C(=O)NC4(C#N)CC4)N(C(=O)C4(C(F)(F)F)CC4)C3)c(C(F)(F)F)c2)cn1", "system": "human, plasma", "setting": "oral, 100 mg, single dose, fasted, healthy volunteers", "Tmax": "4 h"}
